# Compound activity: PubChem BioAssay, Johns Hopkins Ion Channel Center
# TRPC6 activator = activators of mouse TRPC6 channel | Q61143 | 0.13% of 310,000 active | AID 2550 | B-score at 10 µM | HEK293-TRPC6 membrane potential dye fluorescence; hits give high values;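 active = B-score of the integrated fluorescence ratio above library mean plus 3 SD, and starting fluorescence ratio within library mean plus 5 SD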;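 note: higher score means more depolarization so channel activation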
# TRPC6 inhibitor = inhibitors of mouse TRPC6 channel. Q61143. HEK293-TRPC6, membrane potential dye, ACh-evoked depolarization; hits give low values. B-score at 10 µM. 1.1% of 310,000 active;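 active = B-score under library mean minus 3 SD, initial fluorescence not abnormally high, positive integrated signal ratio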;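 note: B-score derived from integrated fluorescence ratio over the kinetic read; more negative B-score means stronger inhibition of depolarization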
# TRPC4 agonist = opens the mouse TRPC4 cation channel; Q9QUQ5; HEK293 TRPC4beta/mu-opioid, Fluo4 calcium fluorescence; hits give high values; B-score at 10 µM; 0.49% of 310,000 active; AID 2237;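 active = B-score above 5 SD of library B-scores, and initial fluorescence ratio not above library mean plus 5 SD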;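 note: positive B-score marks a calcium rise read as TRPC4 activation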
# Target sequence (Q9QUQ5 whole entry, looked up): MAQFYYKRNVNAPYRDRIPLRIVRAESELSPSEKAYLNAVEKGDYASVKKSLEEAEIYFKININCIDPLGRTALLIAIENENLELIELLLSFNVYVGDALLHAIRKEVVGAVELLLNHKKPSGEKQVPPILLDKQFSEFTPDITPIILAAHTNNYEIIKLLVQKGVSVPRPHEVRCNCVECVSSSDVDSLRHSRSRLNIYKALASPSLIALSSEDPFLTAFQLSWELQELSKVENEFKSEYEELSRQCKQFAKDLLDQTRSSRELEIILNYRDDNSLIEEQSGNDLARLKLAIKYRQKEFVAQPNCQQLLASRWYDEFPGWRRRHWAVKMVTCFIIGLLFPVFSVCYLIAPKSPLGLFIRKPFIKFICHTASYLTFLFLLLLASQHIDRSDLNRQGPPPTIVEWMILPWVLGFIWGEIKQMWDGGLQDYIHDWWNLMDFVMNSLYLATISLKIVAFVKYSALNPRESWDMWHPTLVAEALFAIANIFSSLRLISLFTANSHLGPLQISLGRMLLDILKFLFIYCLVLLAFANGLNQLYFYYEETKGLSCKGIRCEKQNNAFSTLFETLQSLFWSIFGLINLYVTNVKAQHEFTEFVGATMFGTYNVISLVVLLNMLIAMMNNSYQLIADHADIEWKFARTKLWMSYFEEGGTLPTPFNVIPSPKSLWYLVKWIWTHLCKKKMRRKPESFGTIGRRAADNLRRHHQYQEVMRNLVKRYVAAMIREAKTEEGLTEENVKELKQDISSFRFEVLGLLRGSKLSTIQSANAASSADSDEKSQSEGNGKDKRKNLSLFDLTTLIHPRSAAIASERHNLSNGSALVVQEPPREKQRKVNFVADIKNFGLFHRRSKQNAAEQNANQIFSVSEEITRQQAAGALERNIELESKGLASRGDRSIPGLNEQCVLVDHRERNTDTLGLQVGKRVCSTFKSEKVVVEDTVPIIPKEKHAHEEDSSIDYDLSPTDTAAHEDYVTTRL
#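 Assay system: HEK293 stable line with TRPC4beta plus mu-opioid receptor; schedule: 45 min room-temperature Fluo4 loading, 110 s read; technique: kinetic Fluo4 calcium fluorescence; evaluation: integrated baseline-normalised fluorescence ratio, converted to per-well B score; controls: buffer (low) and maximal DAMGO (high)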
# TRPC4 block = inhibitors of mouse TRPC4 channel. B-score at 10 µM. 0.39% of 300,000 active. AID 2247. Q9QUQ5. HEK293 TRPC4beta/mu-opioid, DAMGO-evoked Fluo4 calcium flux; hits give low values;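 active = B-score over 3 SD under the library average, no early fluorescence shift, positive overall ratio signal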
#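 Assay system: HEK293 cells with stable TRPC4beta plus mu-opioid receptor expression; Probe or stimulus: DAMGO in two steps, submaximal then maximal; Dosing: single-point compound dosing; Measured by: Fluo4 calcium-dye fluorescence, kinetic read; Read-out basis: B score from integrated Fluo4 fluorescence ratio.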
# TRPC4 potent = allosteric potentiators of mouse TRPC4 channel; 0.42% of 310,000 active; Q9QUQ5; B-score at 10 µM; AID 2227; HEK293 TRPC4beta/mu-opioid, DAMGO EC20, Fluo-4 Ca2+ flux; hits give high values;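 active = B-score of calcium response area above 5 SD of library B-scores, with initial fluorescence ratio within 5 SD of library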;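 note: B-score of integrated fluorescence ratio over time as area under calcium response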
# TRPC4 spec 2 = second check of whether TRPC6 inhibitors also affect mouse TRPC4. shares compounds with TRPC6 inhibitor. HEK293 TRPC4/MOR, membrane potential dye fluorescence; channel activated by saturating DAMGO dose. inhibition, % at 10 µM. 42% of 920 active. AID 2776;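 active = compounds whose fluorescence signal differed from control wells by over 3 SD, either direction, in both duplicate plates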
# TRPC4 spec = tests whether TRPC6 inhibitors also affect mouse TRPC4; HEK293 TRPC4/mu-opioid, membrane potential fluorescence; shares compounds with TRPC6 inhibitor; 61% of 920 active; activity change, negative = inhibition, % at 10 µM;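 active = rise or fall in signal beyond 3 SD of buffer-only wells in both replicate plates, either sign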;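 note: integrated kinetic ratio of fluorescence range over baseline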
# HEK293 MPD ctr 2-1 = second counter-screen for TRPC6 inhibitors: parental HEK293 cells | shares compounds with TRPC6 inhibitor | parental HEK293 membrane potential dye fluorescence; maximal acetylcholine challenge after compound addition | signal change vs control, % at 10 µM | 31% of 920 active | AID 2779;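 active = membrane potential signal moving either way by over 3 SD of the maximum-effect control, in both duplicate plates, meaning non-specific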
# HEK293 MPD ctr-1 = checks TRPC6 inhibitor effects in parental HEK293 cells; shares compounds with TRPC6 inhibitor; parental HEK293 membrane potential dye fluorescence; 60% of 920 active; membrane potential signal change, % at 10 µM; AID 2780;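 active = membrane potential signal shifting up or down by more than 3 SD of buffer-only wells, on both duplicate plates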
# HEK293 MPD ctr-2 = parental HEK293 nonspecific activity of TRPC6 modulators; 51% of 2,400 active; AID 488924; membrane potential dye fluorescence; membrane potential signal change, % at 10 µM; shares compounds with TRPC6 inhibitor;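 active = membrane potential signal moves up or down beyond 5 SD from buffer-only wells, on both duplicate plates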
# HEK293 MPD ctr 2-2 = second counter-screen for TRPC6 modulators: effect in parental HEK293 cells. membrane potential dye fluorescence; after compound, maximal acetylcholine stimulation. shares compounds with TRPC6 inhibitor. 14% of 2,400 active. inhibition, % at 10 µM. AID 488926;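 active = membrane potential signal drops by more than 5 SD from the mean control signal, in both duplicate plates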;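 note: plate controls were acetylcholine ECmax control wells for no effect and buffer only wells for full effect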
# TRPC4/MOR mod = selectivity of TRPC6 modulators against mouse TRPC4 | shares compounds with TRPC6 inhibitor | HEK293 TRPC4/mu-opioid, membrane potential fluorescence | 69% of 2,400 active | percent change from control (negative = decrease, positive = increase), % at 10 µM | AID 488927;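 active = membrane potential signal moved up or down beyond 5 SD of buffer control wells, in both duplicate plates, actives on both sides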;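 note: plate controls were assay buffer wells for no effect and DAMGO maximal-effect wells for full effect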
# TRPC4 ctr inh 2 = second selectivity test of TRPC6 modulators against mouse TRPC4. shares compounds with TRPC6 inhibitor. HEK293 TRPC4/mu-opioid, membrane potential dye fluorescence; stimulated with maximal-effect DAMGO. inhibition, % at 10 µM. 55% of 2,400 active. AID 488928;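 active = drop in membrane potential signal beyond 5 SD of the control wells in both duplicate plates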;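 note: TRPC4 counter screen for TRPC6 hits run under conditions tuned for TRPC6 not TRPC4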
# TRPC6 block conf = mouse TRPC6 inhibitor confirmation; AID 488960; inhibition, % at 10 µM; 43% of 3,300 active; shares compounds with TRPC6 inhibitor; HEK293-TRPC6, membrane potential dye, ACh-evoked depolarization;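 active = fluorescence ratio falls more than 5 SD below the full-stimulation control mean, in both duplicate runs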;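 note: integrated fluorescence ratio of peak minus minimum over baseline after agonist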
# TRPC6 act confirm = mouse TRPC6 activator confirmation. activation, % at 10 µM. 11% of 2,800 active. shares compounds with TRPC6 inhibitor. HEK293-TRPC6 membrane potential dye fluorescence, FDSS;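 active = ratio signal rise beyond 5 SD above unstimulated control wells' mean, seen in both duplicate runs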;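 note: plate controls were buffer EC0 wells for no effect and acetylcholine ECmax response for full effect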
# An asterisk follows results filed as active; i = inactive; x = no result shown. Compounds with a hit are over-represented: about 2.3% of the library has one in this group of screens.
SMILES,TRPC6 activator,TRPC6 inhibitor,TRPC4 agonist,TRPC4 block,TRPC4 potent,HEK293 MPD ctr-2,HEK293 MPD ctr 2-2,TRPC4/MOR mod,TRPC4 ctr inh 2,TRPC6 block conf,TRPC6 act confirm,others
N#CCc1nnc2n1-c1ccccc1CCC2,i,i,i,i,i,x,x,x,x,x,x,
COc1ccc(C(=O)c2coc3ccc(O)c(CN(C)C)c23)cc1,i,-5.3*,i,i,i,i,i,9.0%*,56%*,i,i,
COc1ccc(NC(=O)c2c(NC(=O)CNCc3ccco3)sc3c2CCC3)cc1,i,i,i,i,i,x,x,x,x,x,x,
OCCCNc1c2ccccc2nc2ccccc12,i,-6.1*,i,-6*,i,-231%*,i,-36%*,46%*,37%*,i,
Cn1c(=O)c2ccccc2n2c(CCl)nnc12,i,i,i,i,i,x,x,x,x,x,x,
CN(C)CCNS(=O)(=O)c1ccc(N2CCc3ccccc32)c([N+](=O)[O-])c1,i,-7.2*,i,i,i,-129%*,i,-28%*,73%*,60%*,i,
COc1ccc(N(C(=O)c2cnccn2)C(C(=O)NCc2ccccc2)c2ccc(O)cc2)cc1 (stereo not given),i,i,i,i,i,x,x,x,x,x,x,
COc1ccc(-c2csc(N(CCCN(C)C)C(=O)c3cc(OC)c(OC)c(OC)c3)n2)cc1,i,-5.7*,i,i,i,i,i,i,66%*,i,i,
N#CCCN(CCN1CCCC1)S(=O)(=O)c1ccc(-c2ccc([N+](=O)[O-])cc2)cc1,i,-7.8*,i,i,i,x,x,x,x,88%*,i,TRPC4 spec 2=32%*;TRPC4 spec=-27%*;HEK293 MPD ctr 2-1=30%*;HEK293 MPD ctr-1=-268%*
CCOCCCNC(=O)c1cn(C)c2ccc(S(=O)(=O)N3CCCC3)cc2c1=O,i,i,i,i,i,x,x,x,x,x,x,
O=C(CSc1nnc(COc2ccccc2)o1)Nc1ccc(F)cc1,i,i,i,i,i,x,x,x,x,x,x,
O=C(NN=C1CCCC1)c1ccccc1[N+](=O)[O-],i,-5.6*,i,i,i,i,i,8.0%*,i,i,i,
Nc1nc(N2CCN(c3ccccn3)CC2)nc2ccccc12,i,-6.9*,i,i,i,x,x,x,x,62%*,i,TRPC4 spec 2=49%*;TRPC4 spec=-19%*;HEK293 MPD ctr 2-1=i;HEK293 MPD ctr-1=-232%*
Cc1ccc(N2CCOCC2)c2c1C(=O)c1ccccc1C2=O,i,-5.1*,i,i,i,-195%*,i,-34%*,71%*,43%*,i,
COC(=O)c1ccccc1NC(=O)CN1CCN(Cc2ccccc2)CC1,15*,i,i,i,i,384%*,i,60%*,40%*,i,142%*,
Cn1c(-c2ccccc2)cnc1NCc1cc2c(cc1[N+](=O)[O-])OCO2,i,-5.6*,i,i,i,i,i,-24%*,68%*,i,i,
CCOC(=O)c1cnc2c(Cl)cccc2c1NCCCN1CCOCC1,i,-6.3*,i,i,i,-187%*,i,-30%*,38%*,44%*,i,
COc1ccc(CN(CC(=O)NCC2CCCO2)C(=O)CCC(=O)Nc2nccs2)cc1 (stereo not given),i,i,i,i,i,x,x,x,x,x,x,
CCc1ccc(C(=O)N2CCN(c3ccc(NC(=O)c4cccnc4)cc3)CC2)cc1,i,i,i,i,i,x,x,x,x,x,x,
CC(=O)Nc1ccc(CN2CCN(C3CCCC3)C(CCO)C2)cc1 (stereo not given),i,-6.9*,i,i,i,x,x,x,x,i,i,TRPC4 spec 2=i;TRPC4 spec=i;HEK293 MPD ctr 2-1=i;HEK293 MPD ctr-1=i
COc1ccccc1N1CCN(C(=O)c2cc(-c3ccc(C)cc3)on2)CC1,i,i,i,i,i,x,x,x,x,x,x,
CCN(CC)CCOC(=O)C1c2ccccc2Oc2ccccc21,i,-10*,i,i,i,x,x,x,x,81%*,x,TRPC4 spec 2=i;TRPC4 spec=7.9%*;HEK293 MPD ctr 2-1=28%*;HEK293 MPD ctr-1=6.7%*
N#Cc1c(N2CCCC(O)C2)nc(N)c2c(N)nc3c(c12)CC(=O)N3C12CC3CC(CC(C3)C1)C2 (stereo not given),i,-6.1*,i,i,i,i,i,i,i,i,i,
CCCn1c(N2CCN(C)CC2)nc2c1c(=O)[nH]c(=O)n2C,i,i,i,i,i,x,x,x,x,x,x,
COc1ccccc1N(CC(=O)NC1CCCCC1)S(=O)(=O)c1ccccc1,i,-5.1*,i,i,i,474%*,i,208%*,38%*,i,x,
Cc1ccc(Cn2c(=N)c(C(=O)NCc3ccco3)cc3c(=O)n4ccccc4nc32)cc1,i,-5*,48*,i,i,i,i,-32%*,38%*,36%*,i,
CC(C)=NOc1nc(NC(=O)NS(=O)(=O)c2ccccc2Cl)nc(N(C)C)n1,i,i,i,i,i,x,x,x,x,x,x,
COc1ccccc1C(=O)NCC(c1cccnc1)N(C)C (stereo not given),i,i,i,i,i,x,x,x,x,x,x,
CN1CCN(c2ccccc2NC(=O)c2ccc(N3CCCCC3)c([N+](=O)[O-])c2)CC1,i,-6.2*,i,i,i,-121%*,i,-31%*,76%*,44%*,i,
